Measured values: article PMC3565245 (Current Chemical Genomics, 2012)
Where a name gives a salt, the structure may show the parent alone. Read-outs that look alike come from different tables or passages of the source.

B1: glCK (Giardia lamblia ATCC 50803) (protein)
chain: MSAGKTVVIALGGNAMLQAKEKGDYDTQRKNVEIAASEIYKIHKAGYKVVLTSGNGPQVGAIKLQNQAAAGVSPEMPLHVCGAMSQGFIGYMMSQAMDNVFCANNEPANCVTCVTQTLVDPKDQAFTNPTKPVGRFYTEQEAKDLMAANPGKILREDAGRGWRVVVPSPRPLEIVEYGVIKTLIDNNVLVICTNGGGIPCKRENKVISGVDAVIDKDLATSLLAKTLNSDYLMILTDVLNACINYKKPDERKLEEIKLSEILALEKDGHFAAGSMGPKVRAAIEFTQATGKMSIITSLSTAVDALNGKCGTRIIKD

Tests used:
[1] = molecular target: T1, Giardia lamblia carbamate kinase (glCK) (Giardia intestinalis, UniProt A8BB85); test: Luminescence-based carbamate kinase assay in 1536-well format; assay type: biochemical; conditions: for Efficacy (% Inhibition): maximal response of the fitted curve, luminescence assay
T1 sequence (A8BB85 1-316): B1 chain
Method in brief: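 Reaction was started with ADP/carbamoyl phosphate (final 150 µM) plus ATPLite and run 20 min at room temperature before the luminescence read. Data were normalized to DMSO and no-enzyme wells, pattern-corrected, and Hill-fitted for IC50 and efficacy.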

[2] = molecular target: T2, glCK (Giardia intestinalis, UniProt A8BB85); test: Absorbance-based carbamate kinase assay; assay type: biochemical, Giardia lamblia
T2 sequence (A8BB85 1-316): B1 chain
Method in brief: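 Coupled absorbance assay at room temperature. glCK in 20 mM Tris-HCl pH 7.5 was preincubated 15 min with test compound (final 0.002, 0.02, 0.2, 1, 2, 20, 200 μM; enzyme final 5 nM). It was then added to substrate mix (ADP, carbamoyl phosphate, final 40 µM; 30 mM MgCl2, glucose, NADP, hexokinase, G6P dehydrogenase). NADPH was followed at 340 nm, and IC50 was derived from initial velocities.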

[3] = tested on: Giardia; conditions: maximum screening concentration of 38.3 µM; cited from earlier work
[4] = tested on: Giardia infection; conditions: cited from earlier work
[5] = tested on: giardiasis; conditions: giardiasis standard of care; cited from earlier work
[6] = substrate: Nc1ncnc2c1ncn2[C@@H]1O[C@H](COP(=O)(O)OP(=O)(O)O)[C@@H](O)[C@H]1O; test: Steady-state kinetics of glCK, luminescence assay in 384-well format; assay type: biochemical, Giardia lamblia; conditions: other: room temperature, substrate of glCK; pH 8.0
[7] = IC50 Luminescence Assay, Table 3, secondary assay comparison

Molecule | Efficacy (% Inhibition) [1] [%] | IC50 [1, 7] [nM] | IC50 [2] [nM] | also measured
Oc1cc2c(cc1O)[C@H]1c3ccccc3CN[C@@H]1CC2 (racemic) [Dihydrexidine hydrochloride] | 82.9 |  |  | 
O=C(O)Cc1ccc(O)c(O)c1 [3,4-Dihydroxyphenylacetic acid] | 80.2 | 6510 | 11700 | 
CC(C)(C)C(=O)OCOP(=O)(COCCn1cnc2c(N)ncnc21)OCOC(=O)C(C)(C)C [Adefovir dipivoxil] | 83.6 | 16300 | > 200000 | 
CN1CCc2cccc3c2[C@H]1Cc1ccc(O)c(O)c1-3 [Apomorphine hydrochloride hemihydrate] | 89.4 | 3260 | > 200000 | 
OC[C@H]1O[C@H]([S-])[C@H](O)[C@@H](O)[C@@H]1O.[Au+] [Aurothioglucose] | 81.2 |  |  | 
CCOC(=S)SSC(=S)OCC [Bis(ethylxanthogen)] | 82.3 |  |  | 
O=C1C2CC=CCC2C(=O)N1SC(Cl)(Cl)Cl (stereo not drawn) [Captan] | 88.6 | 2590 | 470 | 
C[C@@](Cc1ccc(O)c(O)c1)(NN)C(=O)O [Carbidopa] | 79.4 | 5800 | > 200000 | 
N.N.[Cl][Pt][Cl] [Cisplatin] | 88.2 |  |  | 
CCN(CC)C(=S)SSC(=S)N(CC)CC [Disulfiram] | 90.5 | 580 | 1390 | activity in Giardia killing screen (>30% reduction in ATP content) [3]: active; anti-giardial activities in a mouse model [4]: anti-giardial activities
CCN(CC)C(=S)S [Ditiocarb] | 77.7 |  |  | activity in Giardia killing screen (>30% reduction in ATP content) [3]: active
Oc1ccc(C2CNCCc3c2cc(O)c(O)c3Cl)cc1 (stereo not drawn) [Fenoldopam] | 84.5 |  |  | 
O=C(O)c1cc(O)c(O)c(O)c1 [Gallic acid] | 89.2 | 650 | 11400 | 
O=C([O-])c1ccccc1-c1c2cc(Br)c(=O)cc-2oc2[c]([Hg+])c([O-])c(Br)cc12.[Na+].[Na+].[OH-] [Mercurochrome] | 93.8 |  |  | IC50 ([1]; read-out: IC50 Luminescence Assay, Table 3, secondary assay comparison): 2060 nM; IC50 ([2]; read-out: IC50 Absorbance Assay, 5 nM glCK, inhibitor up to 200 μM): 220 nM
Oc1cccc(O)c1O [Pyrogallol] | 77.4 | 16300 | 2700 | 
O=C(O)[C@@H](S)[C@@H](S)C(=O)O [Succimer] | 85.5 | 650 | 540 | 
CN(C)C(=S)SSC(=S)N(C)C [Thiram] | 92.3 | 4110 | 640 | activity in Giardia killing screen (>30% reduction in ATP content) [3]: active; IC50 ([1]; IC50, values of the running text, chelator class): 4100 nM; anti-giardial activities in a mouse model [4]: anti-giardial activities
Cc1ncc([N+](=O)[O-])n1CCO [metronidazole] |  |  |  | single course cure rates [5]: 80–95%
CCS(=O)(=O)CCn1c([N+](=O)[O-])cnc1C [tinidazole] |  |  |  | single course cure rates [5]: 80–95%
B1 |  |  |  | Km [6]: 58.3 ± 2.4 µM
